PubChem BioAssay AID488843 (Broad Institute, 2010)
Calls of active or inactive are those of the source.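 Rule for the calls: active = compound whose fitted half-maximal VEGF mRNA rise lies within ten times its top tested dose; inconclusive = flat response of 30 to 70% or a poor curve fit; inactive = the rest, including reverse-direction effects.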

tested on: U2OS VEGF mRNA induction, RT-PCR; test: HIF target gene expression activators – cell-based, U2OS, RT-PCR, dry powder, dose response (AID 488843); conditions: not given
How it was run: (§1)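 System: U2OS osteosarcoma cells, VEGF-A transcript; input: 2,000 U2OS cells per well; times: 24 h pre-dosing growth, then 24 h exposure at 37 °C; measured by: multiplex TaqMan RT-qPCR, VEGF-A FAM, beta-actin VIC; control set: DMSO wells as negative reference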

Compound | AC50 [µM]
OCCCNc1nc(-c2ccccn2)nnc1-c1ccccc1 | 10.7
c1ccc(-c2nnc(-c3ccccn3)nc2Nc2nc3ccccc3s2)cc1 | 1.71
c1ccc(-c2nnc(-c3ccccn3)nc2NCC2CC2)cc1 | 8.4
O=C(NCCCCO)c1cc(-c2ccccc2)on1 | 8.59
c1ccc(-c2nnc(-c3ccccn3)nc2Nc2cnc3ccccc3n2)cc1 | 4.81
Cc1cccc(CNc2nc(-c3ccccn3)nnc2-c2ccccc2)c1 | 3.83
c1ccc(-c2nnc(-c3ccccn3)nc2NCCCN2CCOCC2)cc1 | 9.7
CCCCNC(=O)c1cc(-c2ccccc2)on1 | 12.4
O=C(NCC1CC1)c1cc(-c2ccccc2)on1 | 14.4
CN1CCN(c2nc(-c3ccccn3)nnc2-c2ccccc2)CC1 | 8.76
Cn1c(-c2ccccc2)cnc1Nc1nc(-c2ccccn2)nnc1-c1ccccc1 | 5.34
Cc1ccc(NC(=O)c2cc(-c3ccccc3)on2)cn1 | 38
Cc1ccc(CNc2nc(-c3ccccn3)nnc2-c2ccccc2)cc1 | 3.46
O=C(NCCCn1ccnc1)c1cc(-c2ccccc2)on1 | 16
c1ccc(CNc2nc(-c3ccccn3)nnc2-c2ccccc2)cc1 | 7.55
O=C(NCCN1CCOCC1)c1cc(-c2ccccc2)on1 | 19.6
Cc1cccc(Nc2nc(-c3ccccn3)nnc2-c2ccccc2)n1 | 12.9

Compound | AC50 [µM]
c1ccc(-c2nnc(-c3ccccn3)nc2N2CCN(c3ccncc3)CC2)cc1 | 7.31
CC(C)(C)CCNc1nc(-c2ccccn2)nnc1-c1ccccc1 | 3.58
c1ccc(-c2nnc(-c3ccccn3)nc2N2CCC(N3CCOCC3)CC2)cc1 | 8.46
O=C(Nc1ccc2ccccc2n1)c1cc(-c2ccccc2)on1 | 7.99
c1ccc(-c2nnc(-c3ccccn3)nc2NCC2CCCCC2)cc1 | 3.04
c1ccc(-c2csc(Nc3nc(-c4ccccn4)nnc3-c3ccccc3)n2)cc1 | 2.69
Cc1ccccc1CNc1nc(-c2ccccn2)nnc1-c1ccccc1 | 5.64
OCC1CCN(c2nc(-c3ccccn3)nnc2-c2ccccc2)CC1 | 11.1
CN(C)c1nc(-c2ccccn2)nnc1-c1ccccc1 | 6.38
O=C(NCCCO)c1cc(-c2ccccc2)on1 | 22.3
c1ccc(-c2nnc(Nc3nc(-c4ccccn4)nnc3-c3ccccc3)s2)cc1 | 2.81
c1ccc(-c2cnc(Nc3nc(-c4ccccn4)nnc3-c3ccccc3)s2)cc1 | 4.96
Cc1ccc(Nc2nc(-c3ccccn3)nnc2-c2ccccc2)cn1 | 8.83
O=C(NCCCN1CCOCC1)c1cc(-c2ccccc2)on1 | 30.7
C=CCNc1nc(-c2ccccn2)nnc1-c1ccccc1 | 7
c1ccc(-c2nnc(-c3ccccn3)nc2NCCN2CCOCC2)cc1 | 8.52

tested on: not listed separately; test: as above; conditions: U2OS VEGF mRNA induction, RT-PCR; at 38 µM (top of the series)
How it was run: as §1

Compound | activation (VEGF mRNA increase)
O=C(NC1CCc2ccccc2C1)c1cc(-c2ccccc2)on1 (centres undefined) | 14.2% (inactive)
O=C(Nc1ncc2ccccc2n1)c1cc(-c2ccccc2)on1 | 17.1% (inactive)
Cc1ccc(CNC(=O)c2cc(-c3ccccc3)on2)cc1 | -3.43% (inactive)
O=C(c1cc(-c2ccccc2)on1)N1CCC(N2CCOCC2)CC1 | 13% (inactive)
O=C(Nc1cnc2ccccc2c1)c1cc(-c2ccccc2)on1 | 3.98% (inactive)
O=C(Nc1cn2ccccc2n1)c1cc(-c2ccccc2)on1 | 20.3% (inactive)
O=C(c1cc(-c2ccccc2)on1)N1CCN(c2ccncc2)CC1 | 34.7% (inactive)
O=C(Nc1ncc(-c2ccccc2)o1)c1cc(-c2ccccc2)on1 | 1.3% (inactive)
CN1CCN(C(=O)c2cc(-c3ccccc3)on2)CC1 | -1.09% (inactive)
O=C(NCc1ccccc1)c1cc(-c2ccccc2)on1 | 12.2% (inactive)
Cn1c(NC(=O)c2cc(-c3ccccc3)on2)nc2ccccc21 | 2.87% (inactive)
O=C(Nc1nc(-c2ccccc2)cs1)c1cc(-c2ccccc2)on1 | 3.91% (inactive)
O=C(c1cc(-c2ccccc2)on1)N1CCC(CO)CC1 | 14.4% (inactive)
CC(C)(C)CCNC(=O)c1cc(-c2ccccc2)on1 | 13.5% (inactive)
O=C(NC1Cc2ccccc2C1)c1cc(-c2ccccc2)on1 | -0.187% (inactive)
Cn1c(-c2ccccc2)cnc1NC(=O)c1cc(-c2ccccc2)on1 | -1.36% (inactive)
Cc1cccc(CNC(=O)c2cc(-c3ccccc3)on2)c1 | 11.8% (inactive)
O=C(Nc1nc2ccccc2s1)c1cc(-c2ccccc2)on1 | 4.08% (inactive)
Cc1ccccc1CNC(=O)c1cc(-c2ccccc2)on1 | 22.6% (inactive)
O=C(c1cc(-c2ccccc2)on1)N1CCc2cccnc21 | 5.19% (inactive)
O=C(NCCN1CCCCC1)c1cc(-c2ccccc2)on1 | 14.3% (inactive)
O=C(Nc1nnc(-c2ccccc2)s1)c1cc(-c2ccccc2)on1 | 3.52% (inactive)
O=C(NCC1CCCCC1)c1cc(-c2ccccc2)on1 | -2.06% (inactive)
Cc1cccc(NC(=O)c2cc(-c3ccccc3)on2)n1 | -4.09% (inactive)
CN(C)CCNC(=O)c1cc(-c2ccccc2)on1 | 4% (inactive)
O=C(c1cc(-c2ccccc2)on1)N1CCC(N2CCCC2)CC1 | 9.95% (inactive)
